Here are results for 2 compounds from ChEMBL document CHEMBL2331355, “Synthesis, structure activity relationship and mode of action of 3-substitutedphenyl-1-(2,2,8,8-tetramethyl-3,4,9,10-tetrahydro-2H,8H-pyrano[2,3-f]chromen-6-yl)-propenones as novel anticancer agents in human leukaemia HL-60 cells” (Eur J Med Chem, 2013).

SMILES strings stand for the structures.

The subject of one assay is Caco-2. Put plainly: Growth inhibition of human Caco2 cells at 50 uM after 48 hrs by MTT assay. The format is functional. Conditions: Caco-2, 48 h, read-out: GI. An outline of the steps:
(§1)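 Single-concentration MTT screen at 50 µM over 48 h in 96-well plates. Compounds giving >50% inhibition were rescreened at 30 µM. OD read at 570 nm, reference 620 nm. Result expressed as % growth inhibition versus untreated control. Mitomycin C, adriamycin or 5-fluorouracil used as positive controls. Mean ± SD of three independent experiments.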
In general terms: Tetrazolium dyes change colour on reduction, which living cells bring about.

For assay [1], the system named is HL-60. As to the kind of experiment: Induction of apoptosis in human HL60 cells at 5 uM after 24 hrs by PI-staining based flow cytometric analysis (reference value: 0.7 %). The format is functional. A general note: Flow cytometry measures light scatter and fluorescence of single cells or particles in a stream.
The test system of assay [2] is HL-60. As to the kind of experiment: Cell cycle arrest in human HL60 cells assessed as accumulation of G0/G1 phase cells at 5 uM after 24 hrs by PI staining-based flow cytometric analysis (reference value: 48%). The class given is functional.
A further assay concerns PC-3. As to the kind of experiment: Cytotoxicity against human PC3 cells after 48 hrs by MTT assay. The format is functional, cell-based. Conditions: PC-3, 48 h. In a few lines: (§2)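 MTT assay in 96-well plates, 48 h exposure across 1–100 µM. OD read at 570 nm against a 620 nm reference. Untreated control OD taken as 100% viability. IC50 derived from the concentration–response curves. Mean ± SD, n = 8 wells, from three independent experiments.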

Assay [3] relates to HL-60. As to the kind of experiment: Cell cycle arrest in human HL60 cells assessed as G2/M phase cells at 5 uM after 24 hrs by PI staining-based flow cytometric analysis (reference value: 3%). The format is functional.
In assay [4] the test system is HL-60. As to the kind of experiment: Growth inhibition of human HL60 cells at 50 uM after 48 hrs by MTT assay. Conditions: HL-60, 48 h, read-out: GI. The format is functional. An outline of the steps: as §1
A further assay deals with MIA PaCa-2. As to the kind of experiment: Cytotoxicity against human MIAPaCa2 cells after 48 hrs by MTT assay. The class given is functional, cell-based. The conditions noted are these: MIA PaCa-2, 48 h. In a few lines: as §2
The test system of assay [5] is HL-60. As to the kind of experiment: Induction of apoptosis in human HL60 cells assessed as accumulation of sub-G0/G1 phase cells after 24 hrs by PI-staining based flow cytometric analysis. The format is functional, cell-based.
The test system of assay [6] is HL-60. As to the kind of experiment: Cell cycle arrest in human HL60 cells assessed as accumulation of G0/G1 phase cells at 20 uM after 24 hrs by PI staining-based flow cytometric analysis (reference value: 48%). The class given is functional.
For assay [7], the system named is HL-60. Put plainly: Cell cycle arrest in human HL60 cells assessed as accumulation of G0/G1 phase cells after 24 hrs by PI staining-based flow cytometric analysis. The class given is functional.
Assay [8] has as its system HL-60. As to the kind of experiment: Induction of mitochondrial membrane potential loss in human HL60 cells at 20 uM after 24 hrs by rhodamine-123 staining method (reference value: 7%). The class given is functional. An outline of the steps: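 HL-60 cells (1 × 10⁶/2 ml/well) treated 24 h at 15 or 20 µM, then incubated with rhodamine-123 (200 nM) for 40 min. Loss of dye uptake measured by flow cytometry. Camptothecin (4 µM, 6 h) as positive control. Representative of three experiments.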

`CC1(C)CCc2cc(C(=O)/C=C/c3cccc([N+](=O)[O-])c3)c3c(c2O1)CCC(C)(C)O3`: the inhibition of growth at 50 µM in the assay with Caco-2 was 93%; with HL-60 [4], 92%. The Activity in the assay with HL-60 [1] is 3%; in the assay on HL-60 [2], 46%; with HL-60 [3] it was 6%; in the assay on HL-60 [5], “Dose-dependent effect”; in the assay on HL-60 [6], 86%; with HL-60 [7], “Dose-dependent effect”. The compound also registered an Activity in the assay on HL-60 [8] of 48%. Besides, the values for the concentration for half-maximal inhibition (IC50) in the assay on PC-3 and with MIA PaCa-2 were 8 µM and 18 µM, respectively.
On to `CC1(C)CCc2cc(C(=O)/C=C/c3ccc([N+](=O)[O-])cc3)c3c(c2O1)CCC(C)(C)O3`, for which the inhibition of growth at 50 µM was 73% with Caco-2 and 91% in the assay on HL-60 [4]. For the same compound, the Activity was 3% with HL-60 [1]; 44% with HL-60 [2]; 9% in the assay with HL-60 [3]; “Dose-dependent effect” in the assay on HL-60 [5]; 59% in the assay with HL-60 [6]; “Dose-dependent effect” in the assay with HL-60 [7]. In the assay on HL-60 [8], this compound had an Activity of 56%. Besides, the IC50 was 26 µM in the assay on PC-3 and 45 µM in the assay on MIA PaCa-2.

A word on the IC50: it is the midpoint of a concentration-inhibition curve. A low value points to greater potency.
